In ChEMBL document CHEMBL1649334, “Trypanocidal activity of aziridinyl nitrobenzamide prodrugs” (Antimicrob Agents Chemother, 2010):
Activity calls are given as the source filed them. The rule behind the calls is not given here.

Tests used:
[1] = tested on: Trypanosoma brucei; assay: Antitrypanosomal activity against Trypanosoma brucei BSF overexpressing NTR gene assessed as growth inhibition after 3 days by Alamar blue assay; format: functional, organism-based; conditions: 72 h
Procedure, shortened: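 Bloodstream-form 2T1 parasites overexpressing TbNTR, kept in hygromycin, seeded at 1×10^3 ml⁻¹ in modified Iscove's medium with graded compound. Tetracycline 1 μg ml⁻¹ added for induction where appropriate. 3 days at 37°C, 5% CO2, then Alamar Blue for 16 h; fluorescence at ex 530/em 585 nm. IC50 calculated; means of 4 experiments ± SD.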

[2] = tested on: Trypanosoma cruzi; assay: Antitrypanosomal activity against Trypanosoma cruzi clone Cl-Brener infected in african green monkey Vero cells assessed as growth inhibition after 3 days by luciferase reporter gene assay; format: functional, organism-based; conditions: 72 h
Procedure, shortened: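 Vero cells seeded at 1.5×10^4 ml⁻¹, allowed to adhere 6 h, then infected overnight with 10,000 luciferase-expressing Cl-Brener trypomastigotes per well. After two washes to remove free parasites, drug-containing medium was added for 3 days at 37°C, 5% CO2. Cells were lysed and luciferase light output read; IC50 calculated.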

[3] = tested on: Trypanosoma brucei; assay: Activity of Trypanosoma brucei NTR expressed in Escherichia coli assessed as enzyme-mediated compound reduction by reverse phase HPLC
Procedure, shortened: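 Recombinant His-tagged TbNTR purified from E. coli (Ni-NTA). Substrate 100 μM with 200 μM NADH, 3 mM glucose, 1 U glucose dehydrogenase in 50 mM NaH2PO4 pH 7.5 at 37°C; started with 50 μg enzyme. Aliquots at 20–600 s quenched in ice-cold methanol. Substrate loss followed by reversed-phase HPLC (4–56% acetonitrile, 254/340/450 nm), quantified against a nifurtimox standard.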

[4] = tested on: Vero; assay: Cytotoxicity against african green monkey Vero cells after 6 days by Alamar blue assay; format: cell-based; conditions: Chlorocebus sabaeus, 144 h
Procedure, shortened: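 Vero cells seeded at 1×10^4 ml⁻¹ in RPMI 1640 with 10% FCS containing graded compound (up to 250 μM). 6 days at 37°C, 5% CO2, then Alamar Blue for 8 h; fluorescence read and IC50 derived.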

[5] = tested on: V79; assay: Cytotoxicity against chinese hamster V79 cells after 6 days by Alamar blue assay; format: cell-based; conditions: Cricetulus griseus, V79, 144 h

For `O=[N+]([O-])c1cc(NCC(O)CO)c(N2CC2)c([N+](=O)[O-])c1` (centres undefined), the IC50 [1] was > 6.4 µM and the IC50 [2] was > 10 µM.

`NC(=O)c1cc([N+](=O)[O-])cc([N+](=O)[O-])c1N1CC1` was tested, and the IC50 [1] was > 10 µM and the IC50 [2] was > 10 µM.

In the case of `COC(=O)CCNC(=O)c1cc(N2CC2)c([N+](=O)[O-])cc1[N+](=O)[O-]`, the Activity [3] is reported as “Active”, the IC50 [1] is reported as 1.45 µM and the IC50 [4] is reported as > 250 µM. It also gave an IC50 [5] of 634 µM and an IC50 [2] of 0.69 µM.

For `CS(=O)(=O)c1cc([N+](=O)[O-])c(N2CC2)cc1C(N)=O`, the IC50 [1] was > 10 µM and the IC50 [2] was > 10 µM.

`CS(=O)(=O)c1cc([N+](=O)[O-])c(N2CC2)cc1NCC(O)CO` (centres undefined) was tested, and the IC50 [1] was > 10 µM and the IC50 [2] was > 10 µM.

With `O=C(NCCN1CCOCC1)c1cc(N2CC2)c([N+](=O)[O-])cc1[N+](=O)[O-]` the Activity [3] was “Active”, the IC50 [1] was 0.89 µM and the IC50 [4] was > 250 µM. The IC50 [5] was 624 µM and the IC50 [2] was 1.59 µM.

Work on `CC1CS(=O)(=O)CCN1/N=C/c1ccc([N+](=O)[O-])o1` (centres undefined) [NIFURTIMOX] yielded an IC50 [4] of 64.1 µM, an IC50 [5] of 35 µM and an IC50 [2] of 0.24 µM.

In the case of `NC(=O)c1cc(N2CC2)c([N+](=O)[O-])cc1[N+](=O)[O-]` [TRETAZICAR], the Activity [3] is reported as “Active”, the IC50 [4] is reported as > 250 µM and the IC50 [5] is reported as 543 µM. The IC50 [2] was 0.57 µM.

For `NC(=O)c1ccc([N+](=O)[O-])c(N2CC2)c1`, the IC50 [1] was > 10 µM and the IC50 [2] was > 10 µM.

With `O=C(NCCN1CCOCC1)c1cc([N+](=O)[O-])cc([N+](=O)[O-])c1N1CC1` the IC50 [1] was > 10 µM and the IC50 [2] was > 10 µM.
